# Screening results as filed in PubChem BioAssay.
# Only some compounds are listed: those with a hit (about 1.2% of all), similar ones and a draw of the others.
# Dynein cargo inh – inhibitors of GR-EGFP nuclear translocation, primary screen, dynein cargo transport inhibitor project, imaging, high-content, 3617.4 mouse cells; 220,000 compounds, 0.47% hits; test concentration mostly 20 µM; stimulated with dexamethasone, 1 µM; stronger effect = lower value; z-score, hits read low;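 active = plate z-score of nuclear minus cytoplasmic receptor signal below a set negative limit, without overly bright fluorescence or cell loss, cut at about -3.5 in these data, passing the limit was not always enough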;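 note: z-score of nuclear minus cytoplasmic ring GR-EGFP intensity difference per well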
#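 Buffer or medium: tet-free, stripped-serum medium; Also added: dexamethasone, 1.0 µM final; Technique: high-content fluorescence imaging after fixation; Times: 48 h induction, 1 h compound, 30 min dex at 37 °C; Read-out: per-cell GR-EGFP intensity, nucleus versus surrounding cytoplasmic ring, well-averaged.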
# PERK inhibitor – block of dimerizer-induced PERK translation repression, primary screen, PERK inhibitor project, CHO PERK-DD cells, SEAP luminescence, HTS | CHO PERK-DD fusion, SEAP luminescence translation reporter | AID 1416, 2008 | inhibition, % at 5.6 µM | 220,000 compounds, 0.17% hits;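 active = inhibition above the mean inhibition of all tested compounds plus 3 SD, set separately per screening campaign, cut at about 2.9% in these data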;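 note: PERK kinase domain activated by AP20187 dimerizer at 100 nM; 0% = DMSO with dimerizer and 100% = rapamycin at 8.4 µM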
# Autophagy HCS – autophagy modulators in MEF cells, primary screen, imaging, high-content, MEF GFP-LC3; MEF GFP-LC3 puncta imaging; test concentration mostly 10 µM; calls only at 10 µM (by protocol); 190,000 compounds, 0.98% hits; AID 463193, 2010;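 active = percentage of spot-positive cells more than 3 SD above its plate mean, without a fluorescence outlier flag or 80% toxicity; inconclusive = no clear call, values can overlap the other calls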;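 note: spot-positive cell cutoff set from DMSO-treated cells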
# HKDC1 inhibitor – HKDC1 hexokinase inhibitors, primary screen, biochemical, fluorescence, uHTS; Q2TB90; recombinant HKDC1, G6PDH/diaphorase resazurin coupled fluorescence; inhibition, % at 20 µM; 340,000 compounds, 0.16% hits;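 active = inhibition above about 35% when tested at 20 µM, limit read from the data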;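 note: plate controls were DMSO wells with enzyme for no effect and DMSO wells lacking enzyme for full effect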
# Target sequence (Q2TB90 whole entry, looked up): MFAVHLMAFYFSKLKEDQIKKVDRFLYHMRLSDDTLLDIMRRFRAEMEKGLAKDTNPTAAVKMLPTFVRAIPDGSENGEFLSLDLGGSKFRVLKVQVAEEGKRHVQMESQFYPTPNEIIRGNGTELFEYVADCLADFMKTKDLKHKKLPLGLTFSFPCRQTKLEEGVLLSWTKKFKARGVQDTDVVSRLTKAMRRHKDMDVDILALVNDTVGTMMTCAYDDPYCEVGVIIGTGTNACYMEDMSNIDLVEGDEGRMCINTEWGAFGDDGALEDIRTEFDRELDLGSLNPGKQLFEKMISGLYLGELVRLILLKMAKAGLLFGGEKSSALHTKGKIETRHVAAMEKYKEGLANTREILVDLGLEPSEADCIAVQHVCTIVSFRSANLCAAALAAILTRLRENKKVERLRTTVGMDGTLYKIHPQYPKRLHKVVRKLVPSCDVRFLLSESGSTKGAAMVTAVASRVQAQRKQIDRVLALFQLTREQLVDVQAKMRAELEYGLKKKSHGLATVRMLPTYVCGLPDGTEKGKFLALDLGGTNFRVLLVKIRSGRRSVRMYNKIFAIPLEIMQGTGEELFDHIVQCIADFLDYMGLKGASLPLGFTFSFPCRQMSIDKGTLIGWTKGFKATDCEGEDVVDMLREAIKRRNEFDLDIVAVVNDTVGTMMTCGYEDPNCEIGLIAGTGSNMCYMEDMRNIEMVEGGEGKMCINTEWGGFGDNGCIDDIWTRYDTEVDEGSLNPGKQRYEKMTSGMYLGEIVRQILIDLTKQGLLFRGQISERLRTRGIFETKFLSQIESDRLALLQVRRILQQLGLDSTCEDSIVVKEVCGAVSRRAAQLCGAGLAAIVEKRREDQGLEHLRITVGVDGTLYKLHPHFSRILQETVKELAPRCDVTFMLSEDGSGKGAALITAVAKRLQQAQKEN
#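 Test system: recombinant HKDC1 (HK5) hexokinase enzyme, produced in-house / Doses: 20 µM test compound, 1% DMSO / Timing: 90 min, room temperature / Detection: G6PDH/diaphorase-coupled fluorescence, 1 mM NADP, 100 µM resazurin, 525/613 nm / Control set: DMSO wells with and without enzyme mix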
# Tb hexokinase – Trypanosoma brucei hexokinase 1 inhibitors, primary screen, biochemical, G6PDH-coupled NADH absorbance, MLSCN library | inhibition, % at 10 µM | 220,000 compounds, 0.11% hits | recombinant TbHK1, G6PDH-coupled NADH A340 | hexokinase 1 [Trypanosoma brucei];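 active = inhibition of 50% or more in the single-dose primary screen; inactive = inhibition below 50%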
# HSV augment – enhancers of HSV replication in host cells, fold increase, host cell viability | HSV replication augmentation in cells | maximum fold increase | 220,000 compounds, 0.005% hits | AID 1956, 2009; in the data active = maximum fold increase above about 1.5; inconclusive = no clear call, values can overlap the other calls; tested in PC3 cells
# Active calls of the source: *; i = inactive; ? = inconclusive; . = no result shown; + = active, no number.
SMILES,Dynein cargo inh,PERK inhibitor,Autophagy HCS,HKDC1 inhibitor,Tb hexokinase,HSV augment
Cc1ccc(NC(=O)CSCC(=O)NNC(=O)c2nn(C)c(=O)c3ccccc23)cc1,.,.,.,-3.6,.,.
Cc1ccccc1NS(=O)(=O)c1ccc(OCC(=O)NCc2cccnc2)cc1,-0.583,0.2,+,-3.6,2.5,i
O=C(Nc1cccc(C(=O)N2CCOCC2)c1)C1CC1,.,.,.,-6.1,.,.
COc1ccccc1N=C(C)C1=C(O)CC(c2ccccc2)CC1=O (configuration not stated),2.6,1.9,+,-1.9,-4.6,i
CCOC(=O)C1CCCN(CC(=O)N(C)c2c(N)n(Cc3ccccc3)c(=O)[nH]c2=O)C1 (configuration not stated),.,.,.,0.6,.,.
COc1ccccc1NC(=O)CSc1nc(=O)n(Cc2ccncc2)c2c1CCCC2,.,.,.,-1.6,.,.
COCCN1CC(C(=O)NCc2ncccc2C)CCC1=O (configuration not stated),.,.,.,-0.6,.,.
CSc1nc(Sc2ccc(Cl)cc2)c2ccccc2n1,-0.233,2.9*,i,-1.5,2.1,.
N#C/C(=C\c1ccc(/C=C(/C#N)c2nn(CCO)c(N)c2C#N)cc1)c1nn(CCO)c(N)c1C#N,-0.283,0.9,+,-5.2,-10.4,i
COc1ccc(OC)c(NS(=O)(=O)c2ccc(SC)cc2)c1,-0.123,1.3,i,0.5,-2.5,i
O=C1CC(NS(=O)(=O)c2ccccc2F)CN1c1ccc2c(c1)OCCO2 (configuration not stated),.,.,.,-6.9,.,.
CC(C)(C)C1C/C(=C/c2ccccn2)C(=O)/C(=C/c2ccccn2)C1 (configuration not stated),-4.88*,0.3,i,24.8,-13.6,i
CC(C)n1cc(/C=C2\NC(=O)N(c3cccc(Cl)c3)C2=O)c2ccccc21,-0.641,-0.2,+,0.2,-17.5,i
CCCNC(=O)c1ccc(N2CCC3(CC2)CC(c2cccc(Br)c2)=NO3)c(NC(=O)c2ccc(Cl)c([N+](=O)[O-])c2)c1,.,.,.,-2.4,.,.
Cc1cc(C)c(C)c(S(=O)(=O)N2CCCN(C)CC2)c1C,.,.,.,-8.5,.,.
COCCn1nnnc1C(c1ccccc1OC)N1CCN(c2ccccc2)CC1 (configuration not stated),3.34,-1.3,+,-2.1,1.6,i
O=C(CCc1nnc2ccc(N3CCC4(CC3)OCCO4)nn12)NCc1ccccc1Cl,.,.,.,-7.3,.,.
COc1c(N)c2c(c([N+](=O)[O-])c1OC)C(=O)OC2,.,.,.,-0.8,.,.
CCc1ccc2c(c1)C1(NN=C(c3cccc4ccccc34)S1)C(=O)N2 (configuration not stated),-0.244,-0.1,+,.,12.3,i
COc1ccc2nc(/C(C#N)=C\c3ccc(Oc4ccc([N+](=O)[O-])cn4)cc3)[nH]c2c1,-0.343,-0.5,+,-12.9,8.3,i
CSc1nn2cc(CCN3CCOCC3)c(-c3ccc(F)cc3)nc2c1C#N,2.86,-0.1,+,-4.8,-1.3,i
COc1ccc(S(=O)(=O)/N=C2/C=CC(=O)C(C)=C2C)cc1,-1.33,0.3,i,51.8*,-4.7,i
CCCCN1CCC(=O)C(C(=O)OCC)=C1C(=O)OCC,.,.,.,-7.8,.,.
COc1cccc(-n2c([S-])c(C(=O)Nc3ccc(S(=O)(=O)N4CCOCC4)cc3)[n+]3cc(C(N)=O)ccc23)c1,1.46,0.3,.,-1.6,-20.9,i
O=C(CCN1C(=O)c2ccc([N+](=O)[O-])cc2C1=O)Nc1nccs1,-0.494,-0.5,+,0.2,-2.0,i
SMILES,Dynein cargo inh,PERK inhibitor,Autophagy HCS,HKDC1 inhibitor,Tb hexokinase,HSV augment
CCOc1ccc(CNCCc2ccc(S(N)(=O)=O)cc2)cc1,-0.812,1.6,i,-3.4,3.2,i
CCOC(=O)Cn1c2ccc(OC)cc2c2nc3ccccc3nc21,0.717,0.8,+,0.6,-6.1,i
CCN1CCN(c2nnc(-c3ccc(C)cc3)c3ccccc23)CC1,.,.,.,0.5,.,.
COc1ccc(NC(=S)NC(NC(=O)c2ccccc2Cl)C(Cl)(Cl)Cl)c([N+](=O)[O-])c1 (configuration not stated),-0.293,-0.6,i,-0.6,4.5,i
Cc1c(C(=O)Nc2ccc(Cl)cc2)c2ccccn2c1CCc1ccncc1,-0.202,0.7,i,13.1,-16.1,i
Cc1cccc(CN2C(=O)N/C(=C/c3ccc(C)s3)C2=O)c1,-1.89,-0.5,+,-5.2,-7.6,i
O=C(CNS(=O)(=O)c1cccs1)N1CCCCC1,.,.,.,-7.2,.,.
O=C(C1=NN(c2ccccc2)C(=O)CC1)N1CCc2ccccc2C1,.,.,.,-4.4,.,.
COc1ccc2nc(NC(=O)CSc3nnc(C)n3N)sc2c1,0.672,4.7*,.,0.0,2.1,i
O=C(c1cc2cc([N+](=O)[O-])ccc2oc1=O)N1CCN(c2ncccn2)CC1,-0.499,0.2,+,12.4,-11.0,i
COc1ccc(N(C(=O)CNC(=O)c2cccs2)C(C(=O)NCC2CCCO2)c2ccc(OC)c(OC)c2)cc1 (configuration not stated),2.59,0.7,i,-7.7,4.1,i
COc1cccc(C(=S)N2CCCC2)c1OC,.,.,.,-6.7,.,.
CC(CN1CCCCC1)OC(=O)c1ccco1 (configuration not stated),.,.,.,-8.0,.,.
CSc1nnnn1-c1c(C)cccc1C,-0.841,1.3,.,-5.9,-4.8,i
CC(=C\c1ccccc1)/C=C1/SC(=S)N(CCC(=O)Nc2ccccn2)C1=O,-0.907,1.7,+,.,-6.5,i
c1ccc(Nc2nnc(-c3cccnc3)s2)cc1,.,.,.,-0.8,.,.
CCCN(CCC)CCCNC(=S)Nc1ccc2nc(N3CCN(C)CC3)cc(C)c2c1,-0.259,-0.5,+,-6.8,-4.2,i
CC(C)C1C(C#N)=C(N)Oc2n[nH]c(-c3ccc4ccccc4c3)c21 (configuration not stated),-0.189,-0.7,+,0.5,-9.5,i
